Measured values published in ChEMBL document CHEMBL4038284, “Synthesis of novel quinoline-based 4,5-dihydro-1H-pyrazoles as potential anticancer, antifungal, antibacterial and antiprotozoal agents” (Eur J Med Chem, 2017).
Values after ≈ are worked out from the molar mass of the structure shown.

Key:
[1] = tested on: Klebsiella pneumoniae; assay: Antibacterial activity against ESBL positive Klebsiella pneumoniae ATCC 700603 after 24 hrs by resazurin dye based microdilution assay; format: functional; settings: Klebsiella pneumoniae, 700603, 24 h
Procedure, shortened: (§1)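 MIC taken as the lowest concentration giving visible inhibition and/or by resazurin (1 mg/mL). Gentamicin was the control. Run in duplicate, repeated at least three times.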

[2] = tested on: Klebsiella pneumoniae; assay: Antibacterial activity against carbapenemase positive Klebsiella pneumoniae BAA 1705 after 24 hrs by resazurin dye based microdilution assay; format: functional; settings: BAA 1705, 24 h; procedure, shortened: as §1
[3] = tested on: Leishmania panamensis; assay: Antileshmanial activity against EpiR/GFP fused Leishmania panamensis MHOM/CO/87/UA140 intracellular amastigotes infected in human […] cells after 72 hrs by flow cytometric method; format: functional, cell-based; settings: MHOM/CO/87/UA140, 72 h
Procedure, shortened: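 PMA-treated U-937 cells (3 × 10^5 cells/mL) infected with stationary-phase GFP L. panamensis promastigotes (15:1), 3 h at 34 °C, then washed. After 24 h, compounds added at 50, 12.5, 3.125 and 0.78 µg/mL for 72 h at 37 °C. EC50 by Probit; triplicate, two experiments.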

[4] = tested on: Candida albicans; assay: Antifungal activity against Candida albicans ATCC 10231 incubated for 48 hrs under dark condition by broth microdilution method; format: functional; settings: ATCC 10231, 48 h
Procedure, shortened: (§2)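 CLSI M27-A3 broth microdilution in RPMI-1640, DMSO ≤1%, compounds at 250-0.98 µg/mL final. Inoculum 1-5 × 10^3 CFU/mL. Incubated 48 h at 30 °C in a moist dark chamber, read at OD405. MIC80 and MIC50 taken from % inhibition dose-response curves (mean ± SEM, triplicate). Amphotericin B was the positive control.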

[5] = tested on: Cryptococcus neoformans; assay: Antifungal activity against Cryptococcus neoformans ATCC 32264 incubated for 48 hrs under dark condition by broth microdilution method; format: functional; settings: ATCC 32264, 48 h; procedure, shortened: as §2
[6] = tested on: Candida albicans; assay: Growth inhibition of Candida albicans ATCC 10231 at 250 ug/ml incubated for 48 hrs under dark condition by broth microdilution method relative to control; format: functional; settings: ATCC 10231, 48 h, read-out: GI
Procedure, shortened: (§3)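 CLSI M27-A3 broth microdilution in RPMI-1640, DMSO ≤1%. Inoculum 1-5 × 10^3 CFU/mL. Incubated 48 h at 30 °C, dark. % inhibition = 100 − (OD405 test − sterility control)/(OD405 growth control − sterility control), with growth and sterility control wells. Triplicate.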

[7] = tested on: Candida albicans; assay: Growth inhibition of Candida albicans ATCC 10231 at 125 ug/ml incubated for 48 hrs under dark condition by broth microdilution method relative to control; format: functional; settings: ATCC 10231, 48 h, read-out: GI; procedure, shortened: as §3
[8] = tested on: Candida albicans; assay: Growth inhibition of Candida albicans ATCC 10231 at 62.5 ug/ml incubated for 48 hrs under dark condition by broth microdilution method relative to control; format: functional; settings: ATCC 10231, 48 h, read-out: GI; procedure, shortened: as §3
[9] = tested on: Candida albicans; assay: Growth inhibition of Candida albicans ATCC 10231 at 31.25 ug/ml incubated for 48 hrs under dark condition by broth microdilution method relative to control; format: functional; settings: ATCC 10231, 48 h, read-out: GI; procedure, shortened: as §3
[10] = tested on: Candida albicans; assay: Growth inhibition of Candida albicans ATCC 10231 at 15.62 ug/ml incubated for 48 hrs under dark condition by broth microdilution method relative to control; format: functional; settings: ATCC 10231, 48 h, read-out: GI; procedure, shortened: as §3
[11] = tested on: Candida albicans; assay: Growth inhibition of Candida albicans ATCC 10231 at 7.8 ug/ml incubated for 48 hrs under dark condition by broth microdilution method relative to control; format: functional; settings: ATCC 10231, 48 h, read-out: GI; procedure, shortened: as §3
[12] = tested on: Candida albicans; assay: Growth inhibition of Candida albicans ATCC 10231 at 3.4 ug/ml incubated for 48 hrs under dark condition by broth microdilution method relative to control; format: functional; settings: ATCC 10231, 48 h, read-out: GI
[13] = tested on: Cryptococcus neoformans; assay: Growth inhibition of Cryptococcus neoformans ATCC 32264 at 250 ug/ml incubated for 48 hrs under dark condition by broth microdilution method relative to control; format: functional; settings: ATCC 32264, 48 h, read-out: GI; procedure, shortened: as §3
[14] = tested on: Cryptococcus neoformans; assay: Growth inhibition of Cryptococcus neoformans ATCC 32264 at 125 ug/ml incubated for 48 hrs under dark condition by broth microdilution method relative to control; format: functional; settings: ATCC 32264, 48 h, read-out: GI; procedure, shortened: as §3
[15] = tested on: Cryptococcus neoformans; assay: Growth inhibition of Cryptococcus neoformans ATCC 32264 at 62.5 ug/ml incubated for 48 hrs under dark condition by broth microdilution method relative to control; format: functional; settings: ATCC 32264, 48 h, read-out: GI; procedure, shortened: as §3
[16] = tested on: Cryptococcus neoformans; assay: Growth inhibition of Cryptococcus neoformans ATCC 32264 at 31.25 ug/ml incubated for 48 hrs under dark condition by broth microdilution method relative to control; format: functional; settings: ATCC 32264, 48 h, read-out: GI; procedure, shortened: as §3
[17] = tested on: Cryptococcus neoformans; assay: Growth inhibition of Cryptococcus neoformans ATCC 32264 at 15.62 ug/ml incubated for 48 hrs under dark condition by broth microdilution method relative to control; format: functional; settings: ATCC 32264, 48 h, read-out: GI; procedure, shortened: as §3
[18] = tested on: Cryptococcus neoformans; assay: Growth inhibition of Cryptococcus neoformans ATCC 32264 at 7.8 ug/ml incubated for 48 hrs under dark condition by broth microdilution method relative to control; format: functional; settings: ATCC 32264, 48 h, read-out: GI; procedure, shortened: as §3
[19] = tested on: Cryptococcus neoformans; assay: Growth inhibition of Cryptococcus neoformans ATCC 32264 at 3.4 ug/ml incubated for 48 hrs under dark condition by broth microdilution method relative to control; format: functional; settings: ATCC 32264, 48 h, read-out: GI
[20] = tested on: Staphylococcus aureus; assay: Antibacterial activity against methicillin-sensitive Staphylococcus aureus ATCC 25923 after 24 hrs by resazurin dye based microdilution assay; format: functional; settings: ATCC 25923, 24 h; procedure, shortened: as §1
[21] = tested on: Staphylococcus aureus; assay: Antibacterial activity against methicillin-resistant Staphylococcus aureus ATCC 43300 after 24 hrs by resazurin dye based microdilution assay; format: functional; settings: ATCC 43300, 24 h
Procedure, shortened: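 Broth microdilution in Mueller Hinton broth, inoculum 5 × 10^5 – 8 × 10^5. Compound stocks diluted in MHB with 5% DMSO and 0.1% Tween 80. Incubation 24 h at 35-37 °C. MIC is the lowest concentration with visible growth inhibition and/or by resazurin (1 mg/mL) read-out. Gentamicin as control. Run in duplicate, replicated at least three times.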

[22] = tested on: Staphylococcus aureus; assay: Antibacterial activity against vancomycin-intermediate Staphylococcus aureus after 24 hrs by resazurin dye based microdilution assay; format: functional; procedure, shortened: as §1
[23] = tested on: Escherichia coli; assay: Antibacterial activity against Escherichia coli ATCC 25922 after 24 hrs by resazurin dye based microdilution assay; format: functional; settings: ATCC 25922, 24 h; procedure, shortened: as §1
[24] = tested on: Pseudomonas aeruginosa; assay: Antibacterial activity against Pseudomonas aeruginosa ATCC 27853 after 24 hrs by resazurin dye based microdilution assay; format: functional; settings: ATCC 27853, 24 h; procedure, shortened: as §1
[25] = tested on: Neisseria gonorrhoeae; assay: Antibacterial activity against beta lactamase positive Neisseria gonorrhoeae ATCC 31426 by oxidase test; format: functional
Procedure, shortened: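 Agar dilution MIC on GC agar with 1% isovitalex containing increasing compound concentrations. Plates inoculated with about 1×10^4 CFU (5 µL). MIC is the lowest concentration that inhibited growth, with growth confirmed by oxidase test. Run in duplicate, repeated at least three times.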

[26] = tested on: Plasmodium falciparum; assay: Antiplasmodial activity against chloroquine-sensitive Plasmodium falciparum 3D7 assessed as reduction in parasitic LDH activity after 48 hrs by Malstat reagent based […] method; format: functional; settings: 3D7, 48 h
Procedure, shortened: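 Unsynchronized P. falciparum 3D7 at 0.5% parasitemia and 1% hematocrit in RPMI with 3% Albumax II. Exposed to 100, 25, 6.25 and 1.56 µg/mL for 48 h at 37 °C under 90% N2/5% CO2/5% O2. After three freeze-thaw cycles, LDH measured with Malstat and NBT/PES, 1 h in the dark, read at 650 nm. IC50 by Probit; triplicate, ≥2 experiments.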

[27] = tested on: U-937; assay: Cytotoxicity against human U937 cells after 72 hrs by MTT assay; format: cell-based; settings: u-937, 72 h
Procedure, shortened: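 Exponentially growing U-937 at 1 × 10^5 cells/mL in RPMI-1640 with 10% FBS were exposed to 200, 50, 12.5 and 3.125 µg/mL for 72 h at 37 °C, 5% CO2. MTT for 3 h, stopped with isopropanol/SDS, formazan read at 570 nm, blank-corrected. LC50 by Probit from % viability against untreated cells. Triplicate, at least two independent experiments.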

[28] = tested on: Trypanosoma cruzi; assay: Antitrypanosomal activity against Trypanosoma cruzi Tulahuen intracellular amastigote harboring LacZ infected in human U937 cells after 72 hrs by CPRG/Nonidet reagent based spectrophotometric method; format: functional, cell-based; settings: U-937, 72 h
Procedure, shortened: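 U-937 cells at 2.5 × 10^5 cells/mL in RPMI-1640 with 10% serum and 0.1 µg/mL PMA were infected with β-galactosidase-transfected Tulahuen epimastigotes at 5 parasites per cell. Infected cells were exposed to 50, 12.5, 3.125 and 0.78 µg/mL for 72 h. CPRG (100 uM) and 0.1% Nonidet P-40 were added for 3 h, read at 570 nm. EC50 by Probit. Triplicate, at least two experiments; benznidazole as reference.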

O=C(/C=C/c1cccc(Nc2ccnc3cc(Cl)ccc23)c1)c1ccccc1
MIC [1]: > 1000 µg/mL
MIC [2]: > 1000 µg/mL
EC50 [3]: 2.54 µg/mL (≈ 6.6 µM)
MIC50 [4]: ≥ 250 µg/mL
MIC80 [4]: ≥ 250 µg/mL
MIC50 [5]: 31.2 µg/mL (≈ 81.2 µM)
MIC80 [5]: 62.5 µg/mL (≈ 162 µM)
inhibition of growth at 250 µg/mL [6]: 43.5%
inhibition of growth at 125 µg/mL [7]: 36.7%
inhibition of growth at 62.5 µg/mL [8]: 36.2%
inhibition of growth at 31.25 µg/mL [9]: 31.7%
inhibition of growth at 15.62 µg/mL [10]: 27.7%
inhibition of growth at 7.8 µg/mL [11]: 25.2%
inhibition of growth at 3.4 µg/mL [12]: 21.5%
inhibition of growth at 250 µg/mL [13]: 100%
inhibition of growth at 125 µg/mL [14]: 89.5%
inhibition of growth at 62.5 µg/mL [15]: 80.8%
inhibition of growth at 31.25 µg/mL [16]: 52.5%
inhibition of growth at 15.62 µg/mL [17]: 32.3%
inhibition of growth at 7.8 µg/mL [18]: 25.6%
inhibition of growth at 3.4 µg/mL [19]: 17.9%
MIC [20]: > 1000 µg/mL
MIC [21]: > 1000 µg/mL
MIC [22]: > 1000 µg/mL
MIC [23]: > 1000 µg/mL
MIC [24]: > 1000 µg/mL
MIC [25]: > 1000 µg/mL
EC50 [26]: 10.3 µg/mL (≈ 26.7 µM)
LC50 [27]: 1.5 µg/mL (≈ 3.9 µM)
EC50 [28]: > 0.8 µg/mL

CCN(CC)CCCC(C)Nc1ccnc2cc(Cl)ccc12.O=P(O)(O)O.O=P(O)(O)O (stereo unspecified) [CHLOROQUINE PHOSPHATE]
EC50 [26]: 18.9 µg/mL

O=C(/C=C/c1cccc(Nc2ccnc3cc(Cl)ccc23)c1)c1ccc(Br)cc1
MIC [1]: > 1000 µg/mL
MIC [2]: > 1000 µg/mL
EC50 [3]: 0.88 µg/mL (≈ 1.9 µM)
MIC50 [4]: 250 µg/mL (≈ 539 µM)
MIC80 [4]: ≥ 250 µg/mL
MIC50 [5]: 125 µg/mL (≈ 270 µM)
MIC80 [5]: 250 µg/mL (≈ 539 µM)
inhibition of growth at 250 µg/mL [6]: 58%
inhibition of growth at 125 µg/mL [7]: 47.7%
inhibition of growth at 62.5 µg/mL [8]: 35.3%
inhibition of growth at 31.25 µg/mL [9]: 28.9%
inhibition of growth at 15.62 µg/mL [10]: 32%
inhibition of growth at 7.8 µg/mL [11]: 21.1%
inhibition of growth at 3.4 µg/mL [12]: 15.8%
inhibition of growth at 250 µg/mL [13]: 100%
inhibition of growth at 125 µg/mL [14]: 70.6%
inhibition of growth at 62.5 µg/mL [15]: 47.9%
inhibition of growth at 31.25 µg/mL [16]: 46.4%
inhibition of growth at 15.62 µg/mL [17]: 44.5%
inhibition of growth at 7.8 µg/mL [18]: 35.1%
inhibition of growth at 3.4 µg/mL [19]: 34.9%
MIC [20]: > 1000 µg/mL
MIC [21]: > 1000 µg/mL
MIC [22]: > 1000 µg/mL
MIC [23]: > 1000 µg/mL
MIC [24]: > 1000 µg/mL
MIC [25]: > 1000 µg/mL
EC50 [26]: 10.3 µg/mL (≈ 22.3 µM)
LC50 [27]: 0.7 µg/mL (≈ 1.51 µM)
EC50 [28]: 1.35 µg/mL (≈ 2.91 µM)
